Biological target: Amyloid-beta precursor protein (Homo sapiens, UniProt P05067)
Assay: Inhibition constant against [125I]-7 (TZDM) binding to Amyloid beta 1-40 aggregates
Summary of the method: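 Abeta40 peptide aggregated at 0.5 mg/mL in pH 7.4 buffer (10 mM sodium phosphate, 1 mM EDTA), 37 °C for 36-42 h with shaking. Competition in 1 mL of 40% EtOH: fibrils 10-50 nM final, radiotracer 0.05 nM, inhibitors 10^-5 to 10^-10 M. Nonspecific binding with 2 µM thioflavin-T. Incubated 3 h at room temperature, then GF/B filtration with 10% ethanol washes and gamma counting. Ki from nonlinear regression.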

Chain of Amyloid-beta precursor protein (P05067 whole entry): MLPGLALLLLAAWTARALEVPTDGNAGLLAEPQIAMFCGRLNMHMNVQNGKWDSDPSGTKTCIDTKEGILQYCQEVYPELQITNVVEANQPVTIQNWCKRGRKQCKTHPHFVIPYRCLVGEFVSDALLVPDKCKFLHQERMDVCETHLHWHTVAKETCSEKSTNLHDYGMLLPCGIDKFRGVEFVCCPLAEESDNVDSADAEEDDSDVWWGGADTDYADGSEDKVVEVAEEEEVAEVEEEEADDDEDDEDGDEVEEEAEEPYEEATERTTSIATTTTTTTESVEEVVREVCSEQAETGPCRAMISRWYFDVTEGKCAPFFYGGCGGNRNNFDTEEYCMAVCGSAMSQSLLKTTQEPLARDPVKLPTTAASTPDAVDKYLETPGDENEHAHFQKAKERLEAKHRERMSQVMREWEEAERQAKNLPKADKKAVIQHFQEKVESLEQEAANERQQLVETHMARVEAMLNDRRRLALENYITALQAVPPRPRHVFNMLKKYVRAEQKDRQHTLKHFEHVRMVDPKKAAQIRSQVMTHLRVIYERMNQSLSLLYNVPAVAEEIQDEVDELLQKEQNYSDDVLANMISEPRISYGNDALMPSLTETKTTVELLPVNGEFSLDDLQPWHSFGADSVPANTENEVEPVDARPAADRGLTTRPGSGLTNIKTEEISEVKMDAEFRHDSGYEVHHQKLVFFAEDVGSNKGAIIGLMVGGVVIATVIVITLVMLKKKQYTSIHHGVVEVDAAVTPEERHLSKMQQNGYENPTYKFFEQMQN

Ki	SMILES
> 2000 nM	CN(C)c1ccc(-c2nc3ccc(I)cn3c2I)cc1
> 2000 nM	CN(C)c1ccc(-c2cn3ccccc3n2)cc1
339 nM	CN(C)c1ccc2nc(-c3ccc(Br)cc3)cn2c1
> 2000 nM	CNc1ccc(-c2cn3cc(C)ccc3n2)cc1
638 nM	Cc1ccc2nc(-c3ccc(Br)cc3)cn2c1
